Our source for the Activity, IC50 and inhibition values is ChEMBL document CHEMBL4765449, “Synthesis, biological evaluation and toxicity of novel tetrandrine analogues” (Eur J Med Chem, 2020).

Active and inactive are the calls of the source. No cut-off for these calls is given here.

Broadly, the IC50 is the point on the concentration scale where inhibition reaches its midpoint.

Series [1] has as its system HepaRG. Kind of series: Cytotoxicity against human HepaRG cells assessed as reduction in cell viability at 20 uM measured after 24 hrs by Celltiter-blue cell viability assay. The class given is cell-based. In short, it runs like this:
(§1)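 Differentiated HepaRG cells (Maintenance/Metabolism medium) exposed 24 h to 10 or 20 μM compound; viability by CellTiter-Blue, normalized to vehicle control. Means ± SEM of three independent experiments.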
(In general: The colour change of resazurin is a common sign of viable cells or microbes.)

Series [2] relates to CCRF-CEM. Briefly: Antiproliferative activity against vincristine-resistant human CEM cells assessed as reduction in cell viability measured after 48 hrs by Celltiter-blue cell viability assay. The class given is functional, cell-based. The gist of the method:
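VCR-R CEM cells (RPMI 1640, 10% FCS), 0.02 × 10^6 per well, rested 4 h (metabolic activity at this point taken as zero value), then exposed to compounds for 48 h; CellTiter-Blue added 2 h before end, fluorescence at 590 nm. IC50 by nonlinear regression; single-concentration proliferation read at 10 μM.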

For series [3], the system named is HepaRG. Briefly: Cytotoxicity against human HepaRG cells assessed as reduction in cell viability at 10 uM measured after 24 hrs by Celltiter-blue cell viability assay. The class given is cell-based. In short, it runs like this:
as §1

Another series deals with HUVEC. Briefly: Cytotoxicity against HUVEC assessed as reduction in cell viability at 1 to 10 uM measured after 24 hrs by Celltiter-blue cell viability assay. The class given is cell-based. The note with it: human, dose 1-10 µM. The gist of the method:
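HUVECs seeded, adhered overnight, exposed 24 h to 1, 5 and 10 μM; CellTiter-Blue viability normalized to vehicle control; three independent experiments.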

Series [4] in a line: Cytotoxicity against human PBMC assessed as reduction in cell viability at 1 to 10 uM measured after 48 hrs by propidium iodide staining based flow cytometry. For orientation: A flow cytometer gives signals particle by particle.
The subject of series [5] is CEM. Briefly: Inhibition of P-gp in vincristine-resistant human CEM cells assessed as potentiation of vincristine-induced apoptosis 1 uM measured after 48 hrs by propidium iodide staining based flow cytometry. It counts as cell-based. The gist of the method: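 VCR-R CEM, 0.125 × 10^6 per well, rested 4 h, then incubated 48 h with increasing vincristine with or without 1 μM compound; apoptosis by propidium iodide staining and flow cytometry. Three independent experiments.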

The subject of series [6] is HepG2. Briefly: Induction of mitochondrial membrane disruption in human HepG2 cells at 5 uM measured after 24 hrs by JC-1 dye based flow cytometric analysis. It counts as functional, cell-based. In short, it runs like this: (§2)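 Cells (HepG2 adhered overnight; VCR-R CEM seeded 4 h before) treated with DMSO or 5 μM for 24 h; JC-1 (1 μg/mL) 1 h before harvest, PBS wash, flow cytometry; green shift read as loss of ΔΨm. CCCP (100 μM, 1 h) positive control; elacridar (5 μM) present for CEM staining.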

In series [7] the test system is HepG2. Kind of series: Induction of apoptosis in human HepG2 cells assessed as reduction in Mcl-1 expression at 5 uM measured after 24 hrs by Western blot analysis. The class given is functional, cell-based. In short, it runs like this:
(§3)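 HepG2, 0.5 × 10^6 per well, adhered overnight, then DMSO or 5 μM compound; RIPA lysates immunoblotted by SDS-PAGE/PVDF with chemiluminescent detection.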
(In general: A western blot detects proteins with antibodies after separation by electrophoresis.)

The subject of series [8] is CCRF-CEM. Kind of series: Effect on P-gp expression in vincristine-resistant human CEM cells at 1 uM measured after 1.5 hrs by immunostaining based flow cytometry. The class given is functional, cell-based. In short, it runs like this: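 VCR-R CEM, 2 × 10^4 cells, 1 μM compound 1.5 h at 37 °C; washed in ice-cold 1% BSA/PBS, stained 30 min at 4 °C in dark with FITC anti-human P-gp, isotype control for background; flow cytometry, gMFI normalized to DMSO. Three independent experiments.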

Series [9] has as its system HepG2. Briefly: Cytotoxicity against human HepG2 cells overexpressing EGFP-CYP3A4 assessed as reduction in cell viability at 15 uM measured after 24 hrs by propidium iodide staining based flow cytometry. It counts as functional. The gist of the method:
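HepG2 stably transfected (G418 0.5 mg/mL, four weeks; plasmid confirmed by PCR) with pcDNA3-CYP3A4-EGFP or empty vector, 0.1 × 10^6 per well, adhered overnight; 15 μM compound 24 h. Propidium iodide staining and flow cytometry; specific cell death relative to control. Three independent experiments.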

Series [10] relates to HepG2. Briefly: Induction of apoptosis in human HepG2 cells assessed as reduction in Bcl-xl expression at 5 uM measured after 24 hrs by Western blot analysis. The class given is functional, cell-based. In short, it runs like this: as §3
Series [11] concerns HepG2. Kind of series: Inhibition of AKT phosphorylation at Ser473 residue in human HepG2 cells at 5 uM measured after 24 hrs by Western blot analysis. The class given is cell-based. The gist of the method:
as §3

Series [12] relates to CCRF-CEM. Briefly: Effect on Bcl-XL expression in vincristine-resistant human CEM cells at 5 uM measured after 24 hrs by Western blot analysis. The class given is functional, cell-based. The gist of the method:
(§4)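 VCR-R CEM cells, 2 × 10^6 per well, seeded 4 h before 5 μM compound or DMSO for 24 h; RIPA lysis, SDS-PAGE, PVDF blotting, chemiluminescence. Probed for p-Akt (Ser473), total Akt, PARP, Bcl-xL, Mcl-1; stain-free total protein as loading control.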

The subject of series [13] is CEM. Briefly: Inhibition of P-gp in vincristine-resistant human CEM cells at 0.1 to 1 uM using calcein-AM as substrate preincubated for 30 mins followed by compound washout and subsequent substrate addition measured after 60 mins by flow cytometric analysis. The note with it: dose 0.1-1 µM. The class given is cell-based.
The subject of series [14] is HepG2. Kind of series: Induction of apoptosis in human HepG2 cells assessed as increase in PARP cleavage at 5 uM measured after 24 hrs by Western blot analysis. It counts as functional, cell-based. The gist of the method: as §3
Series [15] deals with CCRF-CEM. Briefly: Induction of mitochondrial membrane disruption in vincristine-resistant human CEM cells at 5 uM measured after 24 hrs by JC-1 dye based flow cytometric analysis. It counts as functional, cell-based. In short, it runs like this:
as §2

For series [16], the system named is CCRF-CEM. Briefly: Effect on MCL1 expression in vincristine-resistant human CEM cells at 5 uM measured after 24 hrs by Western blot analysis. The class given is functional, cell-based. The gist of the method: as §4
Series [17] has as its system CEM. Kind of series: Effect on AKT phosphorylation at Ser473 residue in vincristine-resistant human CEM cells at 5 uM measured after 24 hrs by Western blot analysis. The class given is cell-based. In short, it runs like this:
as §4

Series [18] has as its system CCRF-CEM. Briefly: Induction of apoptosis in vincristine-resistant human CEM cells assessed as increase in PARP cleavage at 5 uM measured after 24 hrs by Western blot analysis. The class given is functional, cell-based. In short, it runs like this: as §4
Series [19] has as its system HepaRG. Kind of series: Cytotoxicity against human HepaRG cells overexpressing EGFP-CYP3A4 assessed as reduction in cell viability at 10 uM measured after 24 hrs by propidium iodide staining based flow cytometry. The class given is ADME. In short, it runs like this:
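HepaRG cells, differentiated, transiently transfected with pcDNA3-CYP3A4-EGFP or empty vector 16 h before stimulation; 10 μM compound for 24 h. Propidium iodide (5 μg/mL in PBS) staining, flow cytometry without FSC/SSC gating; specific cell death = % dead (treated) − % dead (control). Three independent experiments.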

Take `COc1cc2c3cc1Oc1c(OC)c(OC)cc4c1C(Cc1ccc(Cl)c(c1)Oc1ccc(cc1)CC3N(C)CC2)N(C)CC4` (mixture of isomers): the Activity result in the series on HepaRG [1] and in the series with HepaRG [3] was “Toxic” each time. For the same molecule, the IC50 in the series on CCRF-CEM [2] stood at 4.8 µM.

As to `COc1cc2c3cc1Oc1c(OC)c(OC)cc4c1C(Cc1ccc(OC(F)(F)F)c(c1)Oc1ccc(cc1)CC3N(C)CC2)N(C)CC4` (racemic; form 1), the Activity entry (with HUVEC; in the series on HepaRG [1]; in series [4]; in the series with HepaRG [3]) was “Toxic” each time.

Turning to `COc1cc2c3cc1Oc1c(OC)c(OC)cc4c1C(Cc1cc(cs1)Oc1ccc(cc1)CC3N(C)CC2)N(C)CC4` (racemic; form 1), the inhibition result with CEM [5], with HepG2 [11] and in the series with CEM [13] was “Active” in each case. Moreover, the outcome with HepG2 [6], with CCRF-CEM [8], in the series on CCRF-CEM [12], with HepG2 [14], with CCRF-CEM [16] and in the series on CEM [17] was inactive. In addition, the result in the series on HepG2 [7], with HepG2 [9], with HepG2 [10] and in the series on CCRF-CEM [15] was Active.

Take `COc1cc2c3cc1Oc1c(OC)c(OC)cc4c1C(Cc1ccc(OC(F)(F)F)c(c1)Oc1ccc(cc1)CC3N(C)CC2)N(C)CC4` (racemic; form 2): the inhibition result in the series on CEM [5], with HepG2 [11] and in the series on CEM [13] was “Active” throughout. Besides, the outcome with HepG2 [6], with CCRF-CEM [8], in the series with CCRF-CEM [12], in the series with HepG2 [14], with CCRF-CEM [16] and in the series with CEM [17] was inactive. The outcome with HepG2 [9], in the series on CCRF-CEM [15] and in the series on CCRF-CEM [18] was Active.

With `COc1ccc2cc1Oc1ccc(cc1)C[C@H]1c3cc(c(OC)cc3CCN1C)Oc1c(OC)c(OC)cc3c1[C@H](C2)N(C)CC3` [FANCHININ], the Activity result (with HepaRG [19]; in the series on HUVEC; in the series on HepaRG [1]; in series [4]; in the series with HepaRG [3]) was “Toxic” in each case. The inhibition entry in the series on CEM [5] and with CEM [13] was “Active” throughout. In addition, the result with HepG2 [6], in the series with CCRF-CEM [8], with CCRF-CEM [12], in the series with HepG2 [14], in the series on CCRF-CEM [15] and in the series on CCRF-CEM [16] was inactive. In addition, the outcome in the series on CEM [17] was inactive. In addition, the result in the series on HepG2 [9] was Active.
